For one test, the system named is HT-29. The experiment in a line: Antiproliferative activity against human HT-29 cells after 48 hrs by sulforhodamine B assay. It counts as functional, cell-based. As to conditions: HT-29, 48 h. A general note: In SRB staining, fixed cells bind dye roughly in proportion to their protein.
The test system of test [1] is M21. The experiment in a line: Antiproliferative activity against human M21 cells after 48 hrs by sulforhodamine B assay. Type of test: functional, cell-based. As to conditions: M21, 48 h.
The subject of another test is MCF7. The experiment in a line: Antiproliferative activity against human MCF7 cells after 48 hrs by sulforhodamine B assay. Type of test: functional, cell-based. As to conditions: MCF7, 48 h.
Test [2] has as its system M21. The experiment in a line: Cell cycle arrest in human M21 cells assessed as accumulation at G0/G1 phase at 5 times IC50 after 24 hrs using propidium iodide staining by flow cytometric analysis (reference value: 61%). It counts as functional.
Test [3] deals with M21. Description: Cell cycle arrest in human M21 cells assessed as accumulation at S phase at 5 times IC50 after 24 hrs using propidium iodide staining by flow cytometric analysis (reference value: 30%). Type of test: functional. In general terms: Flow cytometry measures light scatter and fluorescence of single cells or particles in a stream.
In test [4] the test system is M21. Description: Cell cycle arrest in human M21 cells assessed as accumulation at G2/M phase at 5 times IC50 after 24 hrs using propidium iodide staining by flow cytometric analysis (reference value: 9%). It counts as functional.
The test system of the next test is MDA-MB-231. Description: Displacement of N,N'-ethylenebis(iodoacetamide) from colchicine-binding site of beta-tubulin in human MDA-MB-231 cells at 1000 times IC50 preincubated for after 2 hrs before N,N'-ethylenebis(iodoacetamide) addition measured after 1.5 hrs by chemiluminescence assay. Type of test: cell-based. In outline:
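EBI (100 μM final) added for 1.5 h at 37 °C; controls received 0.5% DMSO. Lysates (20 μg protein) run on 10% SDS-PAGE and blotted with anti-β-tubulin (TUB 2.1). β-tubulin–EBI adduct band detected by ECL.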

Test [5] concerns M21. The experiment in a line: Disruption of cytoskeleton microtubule structure of human M21 cells at 5 times IC50 after 16 hrs by indirect immunofluorescence assay. It counts as functional, cell-based. In outline: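 Fixed in 3.7% formaldehyde, permeabilized with saponin, and stained with anti-β-tubulin (TUB 2.1), Alexa-488 secondary and DAPI. Microtubule structure scored by fluorescence microscopy.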

The structures appear in SMILES notation. Active and inactive are the calls of the source. The calls are words filed in the database; no cut-off is given here.

On to `O=C1NCCN1c1ccc(S(=O)(=O)Oc2cc(F)cc(F)c2)cc1`, for which the IC50 was 0.036 µM with HT-29, 0.015 µM in the test with M21 [1] and 0.047 µM in the test on MCF7. Moreover, the values for the Activity with M21 [2], with M21 [3] and with M21 [4] were 12%, 29% and 59%, respectively. Besides, in the test on MDA-MB-231, the inhibition result is “Active”. Also, the outcome in the test on M21 [5] was Active.

For `COc1ccc(OS(=O)(=O)c2ccc(N3CCNC3=O)cc2)cc1OC`, the IC50 with HT-29 is 0.067 µM; in the test on M21 [1] it was 0.045 µM; with MCF7, 0.088 µM. Further, the Activity with M21 [2] came to 1%; with M21 [3], 19%; in the test on M21 [4], 80%. Besides, the inhibition result in the test on MDA-MB-231 is “Active”. In the test with M21 [5], the result was Active.

Take `Cc1cc(C)c(OS(=O)(=O)c2ccc(N3CCNC3=O)cc2)cc1C`: the results for the IC50 in the test on HT-29, in the test with M21 [1] and with MCF7 were 0.042 µM, 0.041 µM and 0.066 µM, respectively. Moreover, the figures for the Activity with M21 [2], in the test with M21 [3] and in the test on M21 [4] were 1%, 20% and 79%, respectively. Also, the inhibition result with MDA-MB-231 was “Active”. In the test on M21 [5], the outcome was Active.

For `O=C1NCCN1c1ccc(S(=O)(=O)Oc2cc(Cl)c(Cl)cc2Cl)cc1`, the figures for the IC50 with HT-29, in the test with M21 [1] and with MCF7 were 0.03 µM, 0.031 µM and 0.03 µM, respectively. Moreover, the Activity in the test on M21 [2] is 1%; in the test with M21 [3], 0%; with M21 [4], 99%. The inhibition entry in the test on MDA-MB-231 was “Active”. The outcome in the test on M21 [5] was Active.

With `O=C1NCCN1c1ccc(S(=O)(=O)Oc2ccc3[nH]ccc3c2)cc1`, the figures for the IC50 in the test on HT-29, in the test on M21 [1] and in the test with MCF7 were 0.07 µM, 0.065 µM and 0.1 µM, respectively. In addition, the Activity in the test on M21 [2] amounted to 19%; in the test on M21 [3], 17%; in the test on M21 [4] it was 64%. For the same compound, the inhibition entry with MDA-MB-231 is “Active”. Also, the outcome with M21 [5] was Active.

Regarding `Cc1ccc(OS(=O)(=O)c2ccc(N3CCNC3=O)cc2)cc1`, the IC50 came out at 0.12 µM in the test on HT-29, 0.093 µM in the test with M21 [1] and 0.15 µM in the test on MCF7. Besides, the Activity stood at 32% in the test with M21 [2], 13% with M21 [3] and 55% with M21 [4]. Also, in the test on MDA-MB-231, the inhibition entry was “inactive”. In the test on M21 [5], the outcome was Active.

`COc1cccc(OS(=O)(=O)c2ccc(N3CCNC3=O)cc2)c1`: the IC50 in the test with HT-29 was 0.029 µM; in the test on M21 [1], 0.024 µM; in the test on MCF7, 0.034 µM. Further, the Activity with M21 [2] was 1%; with M21 [3], 1%; with M21 [4], 98%. In addition, the inhibition entry with MDA-MB-231 was “Active”. In the test with M21 [5], the result was Active.

Turning to `O=C1NCCN1c1ccc(S(=O)(=O)Oc2cccc(F)c2)cc1`, the IC50 in the test with HT-29 came out at 0.042 µM; in the test with M21 [1] it was 0.031 µM; with MCF7, 0.054 µM. Moreover, the Activity in the test on M21 [2] was determined as 7%; with M21 [3], 9%; with M21 [4], 84%. In addition, in the test with MDA-MB-231, the inhibition entry was “Active”. In the test with M21 [5], the outcome was Active.

As to `O=C1NCCN1c1ccc(S(=O)(=O)Oc2ccccc2I)cc1`, the IC50 in the test with HT-29 was determined as 0.055 µM; in the test on M21 [1] it was 0.04 µM; with MCF7 it was 0.071 µM. For the same compound, the figures for the Activity with M21 [2], in the test on M21 [3] and in the test on M21 [4] were 4%, 25% and 71%, respectively. In addition, in the test on MDA-MB-231, the inhibition result is “Active”. For the same compound, the result with M21 [5] was Active.

As for `O=C1NCCN1c1ccc(S(=O)(=O)Oc2ccc(Cl)cc2)cc1`, the IC50 in the test with HT-29 is 0.087 µM; in the test on M21 [1], 0.058 µM; with MCF7, 0.088 µM. Besides, the Activity with M21 [2] stood at 0%; in the test on M21 [3], 0%; in the test with M21 [4] it was 100%. Moreover, in the test on MDA-MB-231, the inhibition entry was “Active”. In addition, the result in the test on M21 [5] was Active.

With `CCc1ccccc1OS(=O)(=O)c1ccc(N2CCNC2=O)cc1`, the values for the IC50 in the test with HT-29, in the test with M21 [1] and in the test with MCF7 were 0.061 µM, 0.052 µM and 0.087 µM, respectively. Moreover, the Activity worked out at 0% in the test with M21 [2], 0% in the test with M21 [3] and 100% in the test with M21 [4]. In the test on MDA-MB-231, the inhibition result is “Active”. Also, the outcome in the test on M21 [5] was Active.

As to `CCCc1ccccc1OS(=O)(=O)c1ccc(N2CCNC2=O)cc1`, the IC50 with HT-29 was found to be 0.076 µM; in the test with M21 [1], 0.061 µM; with MCF7 it was 0.069 µM. Also, the Activity in the test with M21 [2] is on record as 0%; in the test with M21 [3], 0%; with M21 [4] it was 100%. Also, the inhibition result in the test on MDA-MB-231 is “Active”. In addition, the result in the test with M21 [5] was Active.

Consider `Cc1ccc(OS(=O)(=O)c2ccc(N3CCNC3=O)cc2)c(C)c1`, for which the IC50 in the test with HT-29 stood at 0.051 µM; in the test on M21 [1], 0.039 µM; in the test on MCF7 it was 0.05 µM. Besides, the Activity in the test on M21 [2] is recorded as 0%; with M21 [3], 0%; in the test on M21 [4] it was 100%. Moreover, the inhibition entry with MDA-MB-231 is “Active”. For the same compound, the outcome in the test with M21 [5] was Active.

With `CCCOc1ccc(OS(=O)(=O)c2ccc(N3CCNC3=O)cc2)cc1`, the IC50 in the test on HT-29 worked out at 0.11 µM; with M21 [1], 0.096 µM; with MCF7 it was 0.14 µM. Besides, the values for the Activity with M21 [2], in the test on M21 [3] and in the test on M21 [4] were 0%, 6% and 94%, respectively. Also, in the test with MDA-MB-231, the inhibition result was “Active”. The result in the test on M21 [5] was Active.

As to `O=C1NCCN1c1ccc(S(=O)(=O)Oc2cccc([N+](=O)[O-])c2)cc1`, the IC50 was 0.1 µM with HT-29, 0.048 µM in the test with M21 [1] and 0.06 µM with MCF7. Also, the Activity with M21 [2] is recorded as 56%; in the test on M21 [3], 13%; in the test on M21 [4], 31%. Also, the inhibition result in the test with MDA-MB-231 is “Active”. In the test on M21 [5], the outcome was Active.

Consider `Cc1cc(OS(=O)(=O)c2ccc(N3CCNC3=O)cc2)cc(C)c1C`, for which the IC50 with HT-29 was 0.034 µM; with M21 [1] it was 0.015 µM; in the test on MCF7 it was 0.049 µM. In addition, the Activity in the test with M21 [2] worked out at 0%; with M21 [3] it was 0%; in the test on M21 [4], 99%. Besides, in the test on MDA-MB-231, the inhibition result is “Active”. Moreover, the result with M21 [5] was Active.

For the compound `O=C1NCCN1c1ccc(S(=O)(=O)Oc2cc(F)c(F)c(F)c2)cc1`, the IC50 with HT-29 was 0.073 µM; in the test with M21 [1] it was 0.043 µM; in the test with MCF7, 0.091 µM. For the same compound, the Activity with M21 [2] stood at 4%; in the test with M21 [3], 31%; in the test with M21 [4] it was 65%. Moreover, in the test on MDA-MB-231, the inhibition result is “Active”. The outcome with M21 [5] was Active.

`Cc1cc(C)cc(OS(=O)(=O)c2ccc(N3CCNC3=O)cc2)c1`: the results for the IC50 with HT-29, in the test with M21 [1] and with MCF7 were 0.032 µM, 0.016 µM and 0.047 µM, respectively. Also, the Activity was determined as 7% with M21 [2], 26% in the test on M21 [3] and 67% in the test on M21 [4]. In the test with MDA-MB-231, the inhibition entry was “Active”. Further, the result in the test with M21 [5] was Active.

Broadly, the IC50 is the concentration that inhibits the measured activity by half. Read a high IC50 as a need for much substance.

These data come from ChEMBL document CHEMBL1799919, “Design, synthesis, biological evaluation, and structure-activity relationships of substituted phenyl 4-(2-oxoimidazolidin-1-yl)benzenesulfonates as new tubulin inhibitors mimicking combretastatin A-4” (J Med Chem, 2011).
